Here are results for 1 molecule from ChEMBL document CHEMBL3596186, “Synthesis and biological evaluation of diarylthiazole derivatives as antimitotic and antivascular agents with potent antitumor activity” (Bioorg Med Chem, 2015).

As usually defined, the pIC50 is the IC50 on a negative log10 scale, so that one unit is a factor of ten. Low readings indicate a large IC50, high ones a small IC50.

pIC50: −log10 of the molar value. The source made the active and inactive calls. No cut-off for these calls is given here.

Data set [1] has as its system HCT-116. The data set can be described thus: Induction of apoptosis in human HCT116 cells assessed as late apoptotic cells at 0.5 uM after 24 hrs by annexin V/propidium iodide staining-based flow cytometry (reference value: 1.71%). The class given is functional. The method in brief: (§1)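 HCT116 cells treated with compound or DMSO for 24 or 48 h, trypsinized, washed twice in PBS and dual-stained with annexin-V and PI. Analysed by flow cytometry: early apoptotic cells scored as annexin-V+/PI−, late apoptotic cells as annexin-V+/PI+.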
For orientation: Flow cytometry measures light scatter and fluorescence of single cells or particles in a stream.

Data set [2] has as its system HCT-116. The data set can be described thus: Cell cycle arrest in human HCT116 cells assessed as accumulation at S phase at 0.2 uM after 24 hrs by flow cytometry (reference value: 25.66%). The class given is functional.
In data set [3] the test system is HCT-116. As to the kind of experiment: Cell cycle arrest in human HCT116 cells assessed as accumulation at S phase at 1 uM after 24 hrs by flow cytometry (reference value: 25.66%). The format is functional.
Data set [4] has as its system HepG2. As to the kind of experiment: Cell cycle arrest in human HepG2 cells assessed as accumulation at G2/M phase at 0.5 uM after 24 hrs by flow cytometry (reference value: 11.29%). The class given is functional.
In data set [5] the test system is HepG2. As to the kind of experiment: Antiproliferative activity against human HepG2 cells after 48 hrs by MTT assay. The format is functional, cell-based. The note with it: HepG2, 48 h. The essentials:
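HCT116, HepG2, SMMC-7721, SK-OV-3 and A2780s grown in DMEM; A549 and MCF-7 in RPMI-1640; all with 10% FBS and penicillin/streptomycin at 37 °C, 5% CO2. Log-phase cells at 40,000-50,000 cells/mL treated with graded concentrations for 48 h. MTT 3 h, DMSO solubilization, A570. IC50 from percent growth versus untreated control; mean ± SEM of ≥3 independent dose-response experiments.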

Data set [6] concerns HepG2. The data set can be described thus: Induction of apoptosis in human HepG2 cells assessed as necrotic cells at 0.2 uM after 48 hrs by annexin V/propidium iodide staining-based flow cytometry (reference value: 1.59%). The class given is functional.
Data set [7] relates to HUVEC. As to the kind of experiment: Antivascular activity against HUVEC assessed as inhibition of tube formation after 8 hrs by Matrigel assay. The format is functional, cell-based. The note with it: Homo sapiens. The essentials: (§2)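 Wells of prechilled plates coated with Matrigel and solidified 45 min at 37 °C. HUVECs (1 × 10^4) in EBM-2 containing compound (125-500 nM) seeded onto the gel and incubated 8 h at 37 °C. Capillary networks photographed at 100×; tubule numbers and line lengths counted manually.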

The test system of data set [8] is HepG2. As to the kind of experiment: Induction of apoptosis in human HepG2 cells assessed as viable cells at 1 uM after 48 hrs by annexin V/propidium iodide staining-based flow cytometry (reference value: 89.8%). The note with it: HepG2, 48 h, read-out: Activity. The format is functional.
Data set [9] concerns HepG2. As to the kind of experiment: Cell cycle arrest in human HepG2 cells assessed as accumulation at G1 phase at 0.5 uM after 24 hrs by flow cytometry (reference value: 62.74%). The class given is functional.
For data set [10], the system named is HCT-116. The data set can be described thus: Induction of apoptosis in human HCT116 cells assessed as viable cells at 0.5 uM after 48 hrs by annexin V/propidium iodide staining-based flow cytometry (reference value: 92%). The format is functional. The note with it: HCT-116, 48 h, read-out: Activity.
Data set [11] concerns HCT-116. The data set can be described thus: Induction of apoptosis in human HCT116 cells assessed as necrotic cells at 1 uM after 24 hrs by annexin V/propidium iodide staining-based flow cytometry (reference value: 3.49%). The class given is functional.
The subject of data set [12] is HCT-116. As to the kind of experiment: Induction of apoptosis in human HCT116 cells assessed as viable cells at 1 uM after 24 hrs by annexin V/propidium iodide staining-based flow cytometry (reference value: 92%). The format is functional. The note with it: HCT-116, 24 h, read-out: Activity.
The test system of data set [13] is Mus musculus. The data set can be described thus: Toxicity in Balb/c athymic nude mouse xenografted with human SKOV3 cells assessed as loss in body weight at 20 to 50 mg/kg, ip administered daily. The class given is organism-based, SK-OV-3. The following applies: in vivo. The method in brief:
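Female Balb/C athymic nude mice, 5-6 weeks old, carrying s.c. right-flank SK-OV-3 xenografts started from cells in HBSS. At about 100 mm3, groups of 6 received vehicle, 5-FU 10 mg/kg, or test agent i.p. daily. Body weight was measured every two days.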
A general note: A xenograft is tissue or cells of one species grown in another, often human tumour cells in immunodeficient mice.

Data set [14] has as its system HCT-116. The data set can be described thus: Cell cycle arrest in human HCT116 cells assessed as accumulation at G2/M phase at 0.2 uM after 24 hrs by flow cytometry (reference value: 20.36%). The class given is functional.
The subject of data set [15] is HepG2. As to the kind of experiment: Induction of apoptosis in human HepG2 cells assessed as early apoptotic cells at 1 uM after 24 hrs by annexin V/propidium iodide staining-based flow cytometry (reference value: 0.87%). The format is functional.
Data set [16] concerns HCT-116. The data set can be described thus: Induction of apoptosis in human HCT116 cells assessed as necrotic cells at 0.5 uM after 24 hrs by annexin V/propidium iodide staining-based flow cytometry (reference value: 3.49%). The format is functional.
In data set [17] the test system is HUVEC. The data set can be described thus: Antivascular activity against HUVEC assessed as inhibition of tube formation at 125 to 500 nM after 8 hrs by Matrigel assay. The format is functional, cell-based. The note with it: Homo sapiens. The essentials:
as §2

Data set [18] relates to HCT-116. The data set can be described thus: Induction of apoptosis in human HCT116 cells assessed as viable cells at 0.2 uM after 24 hrs by annexin V/propidium iodide staining-based flow cytometry (reference value: 92%). The class given is functional. The note with it: HCT-116, 24 h, read-out: Activity.
Data set [19] deals with HCT-116. As to the kind of experiment: Induction of apoptosis in human HCT116 cells assessed as early apoptotic cells at 1 uM after 48 hrs by annexin V/propidium iodide staining-based flow cytometry (reference value: 2.83%). The class given is functional. The method in brief: as §1
In data set [20] the test system is HepG2. As to the kind of experiment: Induction of apoptosis in human HepG2 cells assessed as viable cells at 0.5 uM after 48 hrs by annexin V/propidium iodide staining-based flow cytometry (reference value: 89.8%). The class given is functional. The following applies: HepG2, 48 h, read-out: Activity.
Data set [21] has as its system HCT-116. The data set can be described thus: Cell cycle arrest in human HCT116 cells assessed as accumulation at G1 phase at 1 uM after 24 hrs by flow cytometry (reference value: 53.98%). The class given is functional.
In data set [22] the test system is HCT-116. The data set can be described thus: Cell cycle arrest in human HCT116 cells assessed as accumulation at G2/M phase at 0.5 uM after 24 hrs by flow cytometry (reference value: 20.36%). The format is functional.
In data set [23] the test system is SK-OV-3. As to the kind of experiment: Antitumor activity against human SKOV3 cells xenografted in Balb/c athymic nude mouse assessed as tumor growth inhibition at 50 mg/kg, ip administered daily after 42 days. The format is functional. The following applies: SK-OV-3, ip, 1008 h, read-out: TGI.
The subject of data set [24] is HCT-116. As to the kind of experiment: Induction of apoptosis in human HCT116 cells assessed as early apoptotic cells at 0.2 uM after 48 hrs by annexin V/propidium iodide staining-based flow cytometry (reference value: 2.83%). The format is functional. The essentials:
as §1

Turning to `CCOc1ccc(-c2nc(N)sc2-c2cc(OC)c(OC)c(OC)c2)cc1`, the Activity in [1] is 10.8%; in [2], 22%; in [3] it was 7.71%; in data set [4], 62.63%; in data set [6] it was 0.79%; in data set [7], “Dose-dependent effect”. Further, the Activity was 30.08% in data set [9]; 3.15% in data set [11]; “Toxic” in data set [13]; 48.79% in data set [14]; 25.4% in [15]; 3.5% in data set [16]. Also, the Activity in data set [19] was found to be 43.1%; in data set [21], 13.06%; in data set [22], 68.04%; in [24], 40.2%. The molecule also gave a pIC50 in data set [5] of 7.58. The values for the viability at 1 µM in [8] and in data set [12] were 25.9% and 62.1%, respectively. The results for the viability at 0.5 µM in [10] and in data set [20] were 29.1% and 29.6%, respectively. Moreover, in [17], the outcome was Active. Further, the viability at 0.2 µM in [18] is 80.4%. The inhibition in vivo at 50 mg/kg in [23] came out at 72.7%.
